Only some compounds are listed: those with a hit (about 2.3% of all), similar ones and a draw of the others.
TRPC6 activator: activators of mouse TRPC6 channel; Q61143; HEK293-TRPC6 membrane potential dye fluorescence; active compounds read high; B-score at 10 µM; 310,000 compounds, 0.13% hits; AID 2550;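 active = B-score of the integrated fluorescence ratio above library mean plus 3 SD, and starting fluorescence ratio within library mean plus 5 SD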;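 also: higher score means more depolarization so channel activation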
TRPC6 inh: inhibitors of mouse TRPC6 channel; Q61143; HEK293-TRPC6, membrane potential dye, ACh-evoked depolarization; active compounds read low; B-score at 10 µM; 310,000 compounds, 1.1% hits;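 active = B-score under library mean minus 3 SD, initial fluorescence not abnormally high, positive integrated signal ratio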;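 also: B-score derived from integrated fluorescence ratio over the kinetic read; more negative B-score means stronger inhibition of depolarization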
TRPC4 inh: inhibitors of mouse TRPC4 channel; B-score at 10 µM; AID 2247; HEK293 TRPC4beta/mu-opioid, DAMGO-evoked Fluo4 calcium flux; active compounds read low; Q9QUQ5; 300,000 compounds, 0.39% hits;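 active = B-score over 3 SD under the library average, no early fluorescence shift, positive overall ratio signal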
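System: stable TRPC4beta/mu-opioid receptor HEK293 cells; Dosing: single-point compound dosing; Measured by: Fluo4 Ca2+ flux fluorescence; Read-out basis: per-well B score of integrated baseline-normalized Fluo4 ratio.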
TRPC4 act: TRPC4 (mouse) channel activation | Q9QUQ5 | HEK293 TRPC4beta/mu-opioid, Fluo4 calcium fluorescence; active compounds read high | B-score at 10 µM | 310,000 compounds, 0.49% hits;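 active = B-score above 5 SD of library B-scores, and initial fluorescence ratio not above library mean plus 5 SD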;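 also: positive B-score marks a calcium rise read as TRPC4 activation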
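System: HEK293 cells stably co-expressing mouse TRPC4beta and mu-opioid receptor; Schedule: Fluo4 dye loading 45 min at room temperature, 110 s recording; Detection: Fluo4 fluorescence, kinetic; Evaluation: B-scored integrated calcium fluorescence ratio; Controls: buffer (low) and maximal DAMGO (high).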
TRPC4 PAM: allosteric potentiators of mouse TRPC4 channel; Q9QUQ5; HEK293 TRPC4beta/mu-opioid, DAMGO EC20, Fluo-4 Ca2+ flux; active compounds read high; B-score at 10 µM; 310,000 compounds, 0.42% hits; AID 2227;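 active = B-score of calcium response area above 5 SD of library B-scores, with initial fluorescence ratio within 5 SD of library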;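 also: B-score of integrated fluorescence ratio over time as area under calcium response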
HEK293 TRPC6 ctr: counter-screen for TRPC6 modulators: effect in parental HEK293 cells. membrane potential signal change, % at 10 µM. membrane potential dye fluorescence. shares compounds with TRPC6 inh. 2,400 compounds, 51% hits;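 active = membrane potential signal moves up or down beyond 5 SD from buffer-only wells, on both duplicate plates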
HEK293 MPD ctr 2: parental HEK293 nonspecific activity of TRPC6 modulators, second screen; inhibition, % at 10 µM; shares compounds with TRPC6 inh; 2,400 compounds, 14% hits; AID 488926; membrane potential dye fluorescence; after compound, maximal acetylcholine stimulation;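 active = membrane potential signal drops by more than 5 SD from the mean control signal, in both duplicate plates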;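 also: plate controls were acetylcholine ECmax control wells for no effect and buffer only wells for full effect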
TRPC4 ctr mod: mouse TRPC4 off-target activity of TRPC6 modulators; percent change from control (negative = decrease, positive = increase), % at 10 µM; shares compounds with TRPC6 inh; AID 488927; 2,400 compounds, 69% hits; HEK293 TRPC4/mu-opioid, membrane potential fluorescence;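 active = membrane potential signal moved up or down beyond 5 SD of buffer control wells, in both duplicate plates, actives on both sides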;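 also: plate controls were assay buffer wells for no effect and DAMGO maximal-effect wells for full effect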
TRPC4/MOR inh 2: second selectivity test of TRPC6 modulators against mouse TRPC4; shares compounds with TRPC6 inh; HEK293 TRPC4/mu-opioid, membrane potential dye fluorescence; stimulated with maximal-effect DAMGO; inhibition, % at 10 µM; 2,400 compounds, 55% hits; AID 488928;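 active = drop in membrane potential signal beyond 5 SD of the control wells in both duplicate plates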;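 also: TRPC4 counter screen for TRPC6 hits run under conditions tuned for TRPC6 not TRPC4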
TRPC6 block conf: confirmation of mouse TRPC6 inhibitors | shares compounds with TRPC6 inh | HEK293-TRPC6, membrane potential dye, ACh-evoked depolarization | inhibition, % at 10 µM | AID 488960 | 3,300 compounds, 43% hits;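 active = fluorescence ratio falls more than 5 SD below the full-stimulation control mean, in both duplicate runs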;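 also: integrated fluorescence ratio of peak minus minimum over baseline after agonist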
TRPC6 act conf: mouse TRPC6 activator confirmation; shares compounds with TRPC6 inh; HEK293-TRPC6 membrane potential dye fluorescence, FDSS; activation, % at 10 µM; 2,800 compounds, 11% hits; AID 488961;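 active = ratio signal rise beyond 5 SD above unstimulated control wells' mean, seen in both duplicate runs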;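 also: plate controls were buffer EC0 wells for no effect and acetylcholine ECmax response for full effect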
* hit, by the source's call.

Cc1ccc(N2CCOCC2)c2c1C(=O)c1ccccc1C2=O was read as TRPC6 activator inactive, TRPC6 inh -5.1*, TRPC4 inh inactive, TRPC4 act inactive, TRPC4 PAM inactive, HEK293 TRPC6 ctr -195.0%*, HEK293 MPD ctr 2 inactive, TRPC4 ctr mod -33.5%*, TRPC4/MOR inh 2 71.0%*, TRPC6 block conf 43.0%* and TRPC6 act conf inactive.
Cc1cccn2cc(-c3ccc4c(c3)NC(=O)CO4)nc12 was read as TRPC6 activator inactive, TRPC6 inh -5.93*, TRPC4 inh inactive, TRPC4 act inactive, TRPC4 PAM inactive, HEK293 TRPC6 ctr -84.5%*, HEK293 MPD ctr 2 inactive, TRPC4 ctr mod -16.0%*, TRPC4/MOR inh 2 inactive, TRPC6 block conf inactive and TRPC6 act conf inactive.
`Cc1ccccc1-n1nnnc1SCC(=O)Nc1ccc(N2CCN(C)CC2)cc1` gave TRPC6 activator inactive, TRPC6 inh inactive, TRPC4 inh inactive, TRPC4 act inactive and TRPC4 PAM inactive.
`Cc1cc(C)cc(OCC(=O)N/N=C\c2cn(C)nc2C)c1` gave TRPC6 activator inactive, TRPC6 inh inactive, TRPC4 inh inactive, TRPC4 act inactive and TRPC4 PAM inactive.
Screening COc1ccc(NC(=O)COc2ccccc2C(=O)NCC(c2ccccc2)N(C)C)cc1Cl (stereo unspecified) returned TRPC6 activator inactive, TRPC6 inh -5.26*, TRPC4 inh inactive, TRPC4 act 45*, TRPC4 PAM inactive, HEK293 TRPC6 ctr inactive, HEK293 MPD ctr 2 inactive, TRPC4 ctr mod inactive, TRPC4/MOR inh 2 85.5%*, TRPC6 block conf 48.0%* and TRPC6 act conf inactive.
For CC1Cc2ccccc2N1C(=O)CCn1cccn1 (stereo unspecified) the results were TRPC6 activator inactive, TRPC6 inh inactive, TRPC4 inh inactive, TRPC4 act inactive and TRPC4 PAM inactive.
COc1ccc(S(=O)(=O)N2CCN(C3CCCC(C)C3)CC2)cc1 (stereo unspecified) was read as TRPC6 activator inactive, TRPC6 inh inactive, TRPC4 inh inactive, TRPC4 act inactive and TRPC4 PAM inactive.
Cc1nc(NCc2ccccn2)c2ccccc2n1 was read as TRPC6 activator inactive, TRPC6 inh inactive, TRPC4 inh inactive, TRPC4 act inactive and TRPC4 PAM inactive.
Screening Cc1cnc(NC(=O)C(C)N2CCN(C)CC2)s1 (stereo unspecified) returned TRPC6 activator inactive, TRPC6 inh inactive, TRPC4 inh inactive, TRPC4 act inactive and TRPC4 PAM inactive.
`COCOc1ccc(-c2oc3c(C/C=C(\C)CCC=C(C)C)ccc(O)c3c(=O)c2OCOC)c(OCOC)c1` gave TRPC6 activator inactive, TRPC6 inh inactive, TRPC4 inh inactive, TRPC4 act inactive and TRPC4 PAM inactive.
`C[n+]1ccc(/C=C/c2ccc(Br)cc2)cc1` gave TRPC6 activator inactive, TRPC6 inh -5.2*, TRPC4 inh inactive, TRPC4 act inactive, TRPC4 PAM inactive, HEK293 TRPC6 ctr -77.5%*, HEK293 MPD ctr 2 inactive, TRPC4 ctr mod inactive, TRPC4/MOR inh 2 35.5%*, TRPC6 block conf inactive and TRPC6 act conf inactive.
Fc1ccccc1-c1nc(NCCCN2CCOCC2)c2ccccc2n1 was read as TRPC6 activator inactive, TRPC6 inh -5.09*, TRPC4 inh inactive, TRPC4 act inactive, TRPC4 PAM inactive, HEK293 TRPC6 ctr -271.5%*, HEK293 MPD ctr 2 inactive, TRPC4 ctr mod -47.0%*, TRPC4/MOR inh 2 55.0%*, TRPC6 block conf 51.5%* and TRPC6 act conf inactive.
For O=C(Nc1ccncc1)c1ccc(N2CCCC2=O)cc1 the results were TRPC6 activator inactive, TRPC6 inh -7.07*, TRPC4 inh inactive, TRPC4 act inactive, TRPC4 PAM inactive, HEK293 TRPC6 ctr -237.5%*, HEK293 MPD ctr 2 inactive, TRPC4 ctr mod -42.5%*, TRPC4/MOR inh 2 34.5%*, TRPC6 block conf inactive and TRPC6 act conf inactive.
COc1cc(C(C(=O)NC2CCCC2)N(CCO)C(=O)Cn2nnc(-c3ccc(C)o3)n2)ccc1O (stereo unspecified) was read as TRPC6 activator inactive, TRPC6 inh inactive, TRPC4 inh inactive, TRPC4 act inactive and TRPC4 PAM inactive.
CC(C)c1ccc(S(=O)(=O)/N=C2\C=C(NS(=O)(=O)c3ccccc3)C(=O)c3ccccc32)cc1 was read as TRPC6 activator inactive, TRPC6 inh -5.26*, TRPC4 inh -13*, TRPC4 act inactive, TRPC4 PAM inactive, HEK293 TRPC6 ctr -169.5%*, HEK293 MPD ctr 2 64.0%*, TRPC4 ctr mod -30.5%*, TRPC4/MOR inh 2 80.0%*, TRPC6 block conf 68.5%* and TRPC6 act conf inactive.
For CCn1c(SC2CCOC2=O)nnc1-c1ccc(Cl)cc1 (stereo unspecified) the results were TRPC6 activator inactive, TRPC6 inh inactive, TRPC4 inh inactive, TRPC4 act inactive and TRPC4 PAM inactive.
Cc1ccc(C(=O)Nc2nc3ccccc3n2CCN2CCCC2)cc1 was read as TRPC6 activator inactive, TRPC6 inh -11.2*, TRPC4 inh inactive, TRPC4 act inactive, TRPC4 PAM inactive, HEK293 TRPC6 ctr -130.5%*, HEK293 MPD ctr 2 74.0%*, TRPC4 ctr mod -30.5%*, TRPC4/MOR inh 2 88.5%*, TRPC6 block conf 91.5%* and TRPC6 act conf inactive.
CC1CCN(CCC(=O)N/N=C/c2ccc([N+](=O)[O-])cc2)CC1 was read as TRPC6 activator inactive, TRPC6 inh inactive, TRPC4 inh inactive, TRPC4 act inactive and TRPC4 PAM inactive.

Bioassay records deposited in PubChem by Johns Hopkins Ion Channel Center.
